One data set addresses T1, CYP2C8 (Homo sapiens, UniProt P10632).
T1 sequence (P10632 whole entry): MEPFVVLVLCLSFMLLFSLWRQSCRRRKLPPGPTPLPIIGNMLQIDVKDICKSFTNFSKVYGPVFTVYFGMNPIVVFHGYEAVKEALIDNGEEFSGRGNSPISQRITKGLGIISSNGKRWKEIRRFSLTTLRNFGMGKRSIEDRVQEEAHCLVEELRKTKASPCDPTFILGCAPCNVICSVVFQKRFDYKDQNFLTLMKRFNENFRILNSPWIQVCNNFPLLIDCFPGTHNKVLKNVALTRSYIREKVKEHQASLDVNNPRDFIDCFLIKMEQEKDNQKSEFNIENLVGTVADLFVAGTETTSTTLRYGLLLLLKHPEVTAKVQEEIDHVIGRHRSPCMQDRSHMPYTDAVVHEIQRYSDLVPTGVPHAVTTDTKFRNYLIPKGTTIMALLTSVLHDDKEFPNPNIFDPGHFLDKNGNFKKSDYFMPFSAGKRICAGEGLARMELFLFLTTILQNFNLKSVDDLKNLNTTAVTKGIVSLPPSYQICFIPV
The experiment in a line: Inhibition of CYP2C8 in human liver microsomes at 10 uM using testosterone/dextromethorphan as probe substrate measured after 10 mins relative to control. Type of data set: ADME.

The target of the next data set is CYP2C9 (Homo sapiens, UniProt P11712). In words: Inhibition of CYP2C9 in human liver microsomes at 10 uM using testosterone/dextromethorphan as probe substrate measured after 10 mins relative to control. Type of data set: ADME.
Data set [1] is described as follows: Clearance in C57BL/6J mouse at 1 mg/kg, iv measured up to 30 hrs by LC-MS/MS analysis. It counts as ADME, organism-based. The following applies: in vivo. Put shortly:
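Male C57BL/6J mice (n = 6) received single doses of 3 mg/kg po or 1 mg/kg iv. Plasma concentrations were measured by LC-MS. Values are mean ± SD. Oral bioavailability (%F) was calculated from the ratio to iv AUC.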

The target of data set [2] is Phosphatidylinositol 4,5-bisphosphate 3-kinase catalytic subunit alpha isoform (Homo sapiens, UniProt P42336). The experiment in a line: Inhibition of human PI3Kalpha using PIP2 as substrate after 1 hr.
Another data set deals with T2, CYP1A2 (Homo sapiens, UniProt P05177).
T2 sequence (P05177 whole entry): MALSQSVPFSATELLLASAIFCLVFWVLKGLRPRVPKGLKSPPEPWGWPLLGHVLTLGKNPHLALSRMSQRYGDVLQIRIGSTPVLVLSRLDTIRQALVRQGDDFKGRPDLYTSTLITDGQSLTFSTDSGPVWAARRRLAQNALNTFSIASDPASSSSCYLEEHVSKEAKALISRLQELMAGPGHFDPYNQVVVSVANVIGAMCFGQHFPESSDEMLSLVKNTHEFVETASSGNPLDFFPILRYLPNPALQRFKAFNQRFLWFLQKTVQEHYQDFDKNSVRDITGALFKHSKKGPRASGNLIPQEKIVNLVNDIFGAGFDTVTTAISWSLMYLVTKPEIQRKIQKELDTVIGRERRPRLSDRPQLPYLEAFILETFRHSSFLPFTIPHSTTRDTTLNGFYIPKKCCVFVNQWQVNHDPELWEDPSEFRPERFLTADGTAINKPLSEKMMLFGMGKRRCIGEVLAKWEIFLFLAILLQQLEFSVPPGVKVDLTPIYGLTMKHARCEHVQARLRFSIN
In words: Inhibition of CYP1A2 in human liver microsomes at 10 uM using testosterone/dextromethorphan as probe substrate measured after 10 mins relative to control. Type of data set: ADME. (In general: Microsomes from liver hold many membrane-bound enzymes, among them those of drug oxidation.)

Data set [3] addresses Phosphatidylinositol 4,5-bisphosphate 3-kinase catalytic subunit gamma isoform (Homo sapiens, UniProt P48736). The experiment in a line: Inhibition of human PI3Kgamma using PIP2 as substrate after 1 hr.
Data set [4] relates to TMD8. The experiment in a line: Antitumor activity against human TMD8 cells xenografted in SCID mouse assessed as decrease in tumor volume at 3 to 30 mg/kg/day, po QD for 16 days and measured every alternate day. It counts as functional, organism-based. The procedure, abridged: (§1)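 Male SCID mice were inoculated with TMD-8 cells. Oral doses of 3, 10 and 30 mg/kg/day were given. The efficacy endpoint was inhibition of tumor volume relative to the vehicle (untreated) group.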

Data set [5] concerns TMD8. In words: Antiproliferative activity against human TMD8 cells. It counts as functional, cell-based.
Data set [6] is described as follows: Toxicity in human TMD8 cells xenografted SCID mouse assessed as decrease in body weight at 30 mg/kg/day, po QD for 16 days. Type of data set: organism-based. The following applies: in vivo, 384 h. Put shortly:
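Male SCID mice bearing TMD-8 xenografts received oral doses of 3, 10 or 30 mg/kg/day. Body weight was recorded during treatment.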
(In xenograft studies the graft and the host belong to different species.)

Data set [7] has as its system TMD8. In words: Antitumor activity against human TMD8 cells xenografted in SCID mouse assessed as decrease in tumor volume at 30 mg/kg/day, po QD for 16 days and measured every alternate day. It counts as functional. Particulars: 384 h. Put shortly:
as §1

The next data set is filed under the species Homo sapiens. The experiment in a line: Selectivity ratio of IC50 for human PI3Kalpha to IC50 for human PI3Kdelta. Put shortly: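 IC50s for the PI3K α, β, γ and δ isoforms came from a commercial PI3K inhibitory activity assay kit. Each IC50 is the mean of at least two experiments. The ratio is the α, β or γ IC50 divided by the δ IC50.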
Another data set has as its target CYP2D6 (Homo sapiens, UniProt P10635). The experiment in a line: Inhibition of CYP2D6 in human liver microsomes at 10 uM using testosterone/dextromethorphan as probe substrate measured after 10 mins relative to control. Type of data set: ADME.

Phosphatidylinositol 4,5-bisphosphate 3-kinase catalytic subunit alpha isoform, sequence (P42336 whole entry, looked up, canonical isoform): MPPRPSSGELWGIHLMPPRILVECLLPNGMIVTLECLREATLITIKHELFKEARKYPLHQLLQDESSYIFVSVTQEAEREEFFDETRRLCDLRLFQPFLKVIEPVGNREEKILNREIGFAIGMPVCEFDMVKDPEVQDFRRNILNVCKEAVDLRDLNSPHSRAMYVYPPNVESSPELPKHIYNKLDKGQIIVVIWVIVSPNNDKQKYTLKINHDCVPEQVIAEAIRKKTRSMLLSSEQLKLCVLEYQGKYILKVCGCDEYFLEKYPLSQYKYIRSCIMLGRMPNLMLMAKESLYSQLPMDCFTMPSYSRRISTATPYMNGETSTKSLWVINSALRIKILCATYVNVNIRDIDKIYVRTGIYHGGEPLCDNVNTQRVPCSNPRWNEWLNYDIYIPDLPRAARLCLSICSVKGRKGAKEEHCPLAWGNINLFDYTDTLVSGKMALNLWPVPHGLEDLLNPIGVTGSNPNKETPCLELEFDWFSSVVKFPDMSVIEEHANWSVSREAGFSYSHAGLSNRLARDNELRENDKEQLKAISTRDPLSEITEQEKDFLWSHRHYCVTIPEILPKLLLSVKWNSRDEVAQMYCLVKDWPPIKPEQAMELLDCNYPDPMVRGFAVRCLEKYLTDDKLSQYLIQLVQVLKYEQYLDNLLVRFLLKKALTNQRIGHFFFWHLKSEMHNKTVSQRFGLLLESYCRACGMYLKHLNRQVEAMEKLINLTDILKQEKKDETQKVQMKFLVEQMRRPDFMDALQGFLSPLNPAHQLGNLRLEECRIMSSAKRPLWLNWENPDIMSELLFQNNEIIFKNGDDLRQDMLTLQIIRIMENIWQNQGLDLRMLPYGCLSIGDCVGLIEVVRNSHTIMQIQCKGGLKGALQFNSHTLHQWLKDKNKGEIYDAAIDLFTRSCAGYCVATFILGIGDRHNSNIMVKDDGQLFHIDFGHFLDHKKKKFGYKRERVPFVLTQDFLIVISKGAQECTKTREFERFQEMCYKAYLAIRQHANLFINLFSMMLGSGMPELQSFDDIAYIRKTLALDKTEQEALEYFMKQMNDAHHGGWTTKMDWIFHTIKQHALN
CYP2D6, sequence (P10635 whole entry): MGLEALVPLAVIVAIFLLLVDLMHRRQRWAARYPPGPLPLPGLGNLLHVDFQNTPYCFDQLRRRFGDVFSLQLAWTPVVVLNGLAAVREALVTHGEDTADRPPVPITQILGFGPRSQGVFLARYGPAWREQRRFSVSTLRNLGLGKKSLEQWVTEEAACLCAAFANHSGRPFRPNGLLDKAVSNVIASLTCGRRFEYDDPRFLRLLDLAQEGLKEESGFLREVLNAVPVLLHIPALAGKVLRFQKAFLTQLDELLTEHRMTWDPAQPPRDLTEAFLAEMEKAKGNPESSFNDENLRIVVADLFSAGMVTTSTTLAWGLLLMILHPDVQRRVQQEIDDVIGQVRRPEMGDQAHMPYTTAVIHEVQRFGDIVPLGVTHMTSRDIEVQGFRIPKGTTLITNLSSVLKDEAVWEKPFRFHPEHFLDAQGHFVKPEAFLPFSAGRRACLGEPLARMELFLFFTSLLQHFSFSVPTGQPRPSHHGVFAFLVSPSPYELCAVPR
CYP2C9, sequence (P11712 whole entry): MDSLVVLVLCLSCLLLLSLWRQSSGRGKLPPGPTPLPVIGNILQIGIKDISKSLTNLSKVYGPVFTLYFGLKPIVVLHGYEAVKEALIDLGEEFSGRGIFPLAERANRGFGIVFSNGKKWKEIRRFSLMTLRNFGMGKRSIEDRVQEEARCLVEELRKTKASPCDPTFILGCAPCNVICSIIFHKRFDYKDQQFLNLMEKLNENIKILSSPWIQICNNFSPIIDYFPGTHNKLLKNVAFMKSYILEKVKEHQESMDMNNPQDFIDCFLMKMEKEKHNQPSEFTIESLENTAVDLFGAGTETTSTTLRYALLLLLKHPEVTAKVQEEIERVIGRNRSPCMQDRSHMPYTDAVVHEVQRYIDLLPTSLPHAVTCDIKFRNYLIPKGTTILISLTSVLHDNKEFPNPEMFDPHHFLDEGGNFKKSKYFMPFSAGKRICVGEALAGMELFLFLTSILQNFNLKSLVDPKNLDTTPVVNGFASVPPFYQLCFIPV
Phosphatidylinositol 4,5-bisphosphate 3-kinase catalytic subunit gamma isoform, sequence (P48736 whole entry, canonical isoform): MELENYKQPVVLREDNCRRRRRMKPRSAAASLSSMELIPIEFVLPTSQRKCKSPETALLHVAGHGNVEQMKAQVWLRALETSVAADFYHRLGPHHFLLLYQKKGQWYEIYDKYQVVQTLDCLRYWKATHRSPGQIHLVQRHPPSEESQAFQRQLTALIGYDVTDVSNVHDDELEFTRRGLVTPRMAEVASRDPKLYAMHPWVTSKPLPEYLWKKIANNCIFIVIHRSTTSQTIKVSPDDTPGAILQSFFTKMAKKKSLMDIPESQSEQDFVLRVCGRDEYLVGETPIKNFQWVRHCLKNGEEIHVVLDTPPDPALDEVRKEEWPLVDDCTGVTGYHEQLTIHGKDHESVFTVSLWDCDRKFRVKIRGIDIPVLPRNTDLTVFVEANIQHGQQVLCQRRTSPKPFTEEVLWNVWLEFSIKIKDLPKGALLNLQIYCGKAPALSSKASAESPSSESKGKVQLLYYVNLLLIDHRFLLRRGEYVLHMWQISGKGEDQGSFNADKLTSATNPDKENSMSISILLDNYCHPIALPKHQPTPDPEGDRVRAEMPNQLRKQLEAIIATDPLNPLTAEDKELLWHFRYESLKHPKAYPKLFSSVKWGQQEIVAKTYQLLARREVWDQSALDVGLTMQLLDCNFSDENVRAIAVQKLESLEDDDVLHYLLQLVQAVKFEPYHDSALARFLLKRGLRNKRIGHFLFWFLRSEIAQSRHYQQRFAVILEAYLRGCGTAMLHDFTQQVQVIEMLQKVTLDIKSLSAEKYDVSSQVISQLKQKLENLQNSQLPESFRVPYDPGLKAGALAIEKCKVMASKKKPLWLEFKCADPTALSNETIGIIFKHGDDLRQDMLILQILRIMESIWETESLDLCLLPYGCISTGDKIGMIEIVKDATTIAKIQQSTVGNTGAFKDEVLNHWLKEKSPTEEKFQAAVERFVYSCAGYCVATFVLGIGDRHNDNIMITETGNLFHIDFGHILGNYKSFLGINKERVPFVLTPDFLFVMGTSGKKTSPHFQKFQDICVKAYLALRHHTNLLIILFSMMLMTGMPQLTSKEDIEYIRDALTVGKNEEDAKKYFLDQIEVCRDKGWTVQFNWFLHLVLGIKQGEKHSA

For orientation: inhibition means the change of the read-out against control, counted positive when it falls. The clearance is the rate of elimination divided by the concentration. One may read the IC50 as the concentration that inhibits the measured activity by half. High values mean weaker potency in that assay, low ones greater potency in that assay. Broadly, the inhibition in vivo is the percentage by which the read-out fell short of the control. As to `COc1ccc(Cn2c(=O)n(C)c3c4cc(-c5cnc(OC)c(NS(C)(=O)=O)c5)ccc4ncc32)cc1`, the inhibition at 10 min, 10 µM on CYP2C8, on CYP2C9, against CYP1A2 and against CYP2D6 was less than 10% in each case. This compound also came in with a clearance in [1] of 8.24 mL/min/kg. The half-inhibitory concentration (IC50) is 891 nM in data set [2], 112 nM in [3] and 340 nM in the data set on TMD8 [5]. Moreover, the Activity entry in the data set on TMD8 [4] was “Dose-dependent effect”; in data set [6], “Non-Toxic”. Moreover, the inhibition in vivo at 30 mg/kg/day with TMD8 [7] was 100%. Further, in the data set listed under Homo sapiens, the Ratio IC50 stood at 469.

The record behind these values is ChEMBL document CHEMBL4390691, “Discovery of 1,3-dihydro-2H-imidazo[4,5-c]quinolin-2-ones based novel, potent and PI3Kδ selective inhibitors” (Bioorg Med Chem Lett, 2019).
